Source: ChEMBL document CHEMBL1944602, “Synthesis and biological characterisation of sirtuin inhibitors based on the tenovins” (Bioorg Med Chem, 2012)
Active and inactive are the calls of the source. No cut-off for these calls is given here.

Columns and labels:
[1] = Solubility of the compound in water by UV spectrophotometry; type: physicochemical
Summary of the method: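 Extinction coefficient from absorbance at 273 nm of a 7-point 2-fold dilution series in acetonitrile; DMSO used first where needed. Coefficient taken from the slope of absorbance against molar concentration. Used to find the actual concentration of a nominal 100 µM aqueous solution made from 40 mM DMSO stock.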

[2] = target: T1, NAD-dependent protein deacetylase sirtuin-2 (Homo sapiens, UniProt Q8IXJ6); test: Inhibition of recombinant human SitT2 by Fluor de Lys fluorescence assay
T1 sequence (Q8IXJ6 whole entry): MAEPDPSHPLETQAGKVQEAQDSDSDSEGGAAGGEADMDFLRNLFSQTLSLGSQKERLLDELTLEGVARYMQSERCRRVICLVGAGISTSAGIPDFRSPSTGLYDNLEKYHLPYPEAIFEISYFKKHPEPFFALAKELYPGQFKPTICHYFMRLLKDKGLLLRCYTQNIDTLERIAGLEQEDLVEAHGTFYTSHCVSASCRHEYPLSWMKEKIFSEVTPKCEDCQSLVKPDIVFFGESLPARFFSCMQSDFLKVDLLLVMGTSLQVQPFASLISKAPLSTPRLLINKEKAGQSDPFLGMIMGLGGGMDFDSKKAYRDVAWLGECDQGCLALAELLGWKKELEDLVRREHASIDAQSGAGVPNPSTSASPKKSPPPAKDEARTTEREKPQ

[3] = target: T2, NAD-dependent protein deacetylase sirtuin-1 (Homo sapiens) (UniProt Q96EB6); test: Inhibition of recombinant human SitT1 at 60 uM by Fluor de Lys fluorescence assay
T2 sequence (whole entry): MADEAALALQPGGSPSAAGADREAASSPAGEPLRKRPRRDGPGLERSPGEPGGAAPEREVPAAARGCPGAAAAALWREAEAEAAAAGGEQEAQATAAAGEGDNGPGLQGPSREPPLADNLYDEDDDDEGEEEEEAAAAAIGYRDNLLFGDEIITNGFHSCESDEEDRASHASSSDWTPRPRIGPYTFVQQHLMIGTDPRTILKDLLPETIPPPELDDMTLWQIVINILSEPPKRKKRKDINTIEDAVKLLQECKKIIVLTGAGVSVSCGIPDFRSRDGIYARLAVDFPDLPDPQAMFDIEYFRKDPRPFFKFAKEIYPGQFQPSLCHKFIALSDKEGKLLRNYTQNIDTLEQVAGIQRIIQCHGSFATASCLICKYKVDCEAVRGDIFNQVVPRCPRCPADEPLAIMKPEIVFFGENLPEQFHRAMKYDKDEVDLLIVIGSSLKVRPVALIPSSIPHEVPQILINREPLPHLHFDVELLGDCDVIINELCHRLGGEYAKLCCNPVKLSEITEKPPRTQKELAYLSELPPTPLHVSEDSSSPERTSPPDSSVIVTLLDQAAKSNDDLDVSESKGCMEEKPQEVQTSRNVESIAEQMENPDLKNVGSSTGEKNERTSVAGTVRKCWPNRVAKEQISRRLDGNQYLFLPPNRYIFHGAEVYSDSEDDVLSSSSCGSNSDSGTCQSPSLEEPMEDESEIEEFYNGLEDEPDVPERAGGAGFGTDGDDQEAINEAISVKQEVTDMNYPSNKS
Summary of the method: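 Human recombinant SirT1 deacetylation measured with the Fluor de Lys fluorescence kit at a fixed 60 µM inhibitor. Tested on two separate occasions; percent inhibition reported as a mean weighted to the standard error.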

[4] = target: T3, NAD-dependent protein deacetylase sirtuin-1 (Homo sapiens, UniProt Q96EB6); test: Inhibition of recombinant human SitT1 by Fluor de Lys fluorescence assay
T3 sequence (Q96EB6 whole entry): T2 sequence (whole entry)

[5] = target: T2, NAD-dependent protein deacetylase sirtuin-1 (Homo sapiens); test: Inhibition of SirT1 assessed as increase in p53 expression in human MCF7 cells at 10 uM after 6 hrs by Western blotting; type: cell-based
Summary of the method: (§1)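 MCF-7 cells grown in DMEM with 10% FCS and gentamycin, seeded at 2 × 10⁵ per well on collagen-coated plates and incubated 42 h at 37 °C in 5% CO2. Compound in DMSO was added for 6 h. Lysis in LDS buffer, protein equalised by BCA, 4–12% bis-tris SDS-PAGE, PVDF blot. Total p53 detected with DO.1, PCNA as loading control, ECL detection. Scored semi-quantitatively against untreated level.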

[6] = target: T2, NAD-dependent protein deacetylase sirtuin-1 (Homo sapiens); test: Inhibition of SirT1 assessed as increase in p53 expression in human MCF7 cells at 5 uM after 6 hrs by Western blotting; type: cell-based; summary of the method: as §1
[7] = target: T2, NAD-dependent protein deacetylase sirtuin-1 (Homo sapiens); test: Inhibition of SirT1 assessed as increase in p53 expression in human MCF7 cells at 2 uM after 6 hrs by Western blotting; type: cell-based; summary of the method: as §1
[8] = Cytotoxicity against human H1299 cells at 30 uM; type: cell-based; details: nci-h1299, 30 µM
[9] = target: T2, NAD-dependent protein deacetylase sirtuin-1 (Homo sapiens); test: Inhibition of SirT1 in human ARN8 cells assessed as p53 activation at 10 uM by beta-galactosidase reporter gene assay; type: cell-based
Summary of the method: (§2)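 p53-dependent transcription measured with a beta-galactosidase reporter in ARN8 cells, run in triplicate. Read-out is the ratio of signal in treated cells to DMSO-control cells, given to 2 significant figures; a positive or negative activity call is also recorded.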

[10] = target: T2, NAD-dependent protein deacetylase sirtuin-1 (Homo sapiens); test: Inhibition of SirT1 in human ARN8 cells assessed as p53 activation at 5 uM by beta-galactosidase reporter gene assay; type: cell-based; summary of the method: as §2
[11] = Drug metabolism in human H1299 cells after 16 hrs by mass spectrophotometry; type: ADME, cell-based; details: nci-h1299, 16 h
[12] = target: T2, NAD-dependent protein deacetylase sirtuin-1 (Homo sapiens); test: Inhibition of SirT1 in human ARN8 cells assessed as p53 activation at 20 uM by beta-galactosidase reporter gene assay relative to control; type: cell-based; summary of the method: as §2
[13] = target: T2, NAD-dependent protein deacetylase sirtuin-1 (Homo sapiens); test: Inhibition of SirT1 in human ARN8 cells assessed as p53 activation at 10 uM by beta-galactosidase reporter gene assay relative to control; type: cell-based; summary of the method: as §2
[14] = target: T2, NAD-dependent protein deacetylase sirtuin-1 (Homo sapiens); test: Inhibition of SirT1 in human ARN8 cells assessed as p53 activation at 5 uM by beta-galactosidase reporter gene assay relative to control; type: cell-based; summary of the method: as §2
[15] = Cytotoxicity against human ARN8 cells at 20 uM; type: cell-based; details: arn8, 20 µM
[16] = Cytotoxicity against human H1299 cells at 20 uM; type: cell-based; details: nci-h1299, 20 µM

| SMILES | solubility [1] | IC50 [2] | inhibition [3] | IC50 [4] | inhibition [5] | inhibition [6] | inhibition [7] | Activity [8] | inhibition [9] | inhibition [10] | Drug metabolism [11] | fold change (FC) [12] | fold change (FC) [13] | fold change (FC) [14] | Activity [15] | Activity [16] |
| --- | --- | --- | --- | --- | --- | --- | --- | --- | --- | --- | --- | --- | --- | --- | --- | --- |
| CN(C)CCCC(=O)Nc1ccc(NC(=S)NC(=O)c2ccc(C(C)(C)C)cc2)cc1.Cl | 0.57 µg/mL | 12.8 µM | 85.2% | 35.8 µM | Active | Active | inactive | – | – | – | – | – | – | – | – | – |
| CN(C)CCCCC(=O)Nc1ccc(NC(=S)NC(=O)c2ccc(C(C)(C)C)cc2)cc1.Cl | 0.74 µg/mL | – | 73.9% | – | Active | Active | Active | Toxic | Active | Active | Active | – | – | – | – | – |
| CCCCc1ccc(C(=O)NC(=S)Nc2ccc(NC(=O)CCCCN(C)C)cc2)cc1.Cl | – | 8.6 µM | 56.3% | 46.3 µM | – | – | – | Toxic | inactive | inactive | – | 0.28 | 0.93 | 0.91 | Toxic | Toxic |
| CN(C)CCOCCOCCOCCOCCOCC(=O)Nc1ccc(NC(=S)NC(=O)c2ccc(C(C)(C)C)cc2)cc1.Cl | > 1.34 µg/mL | > 90 µM | 29.6% | > 60 µM | inactive | inactive | inactive | – | – | – | – | – | – | – | – | – |
